Experimental data reported in ChEMBL document CHEMBL3286372, “Design, synthesis and structure-activity relationship of novel semi-synthetic flavonoids as antiproliferative agents” (2014).

Assays:
[1] = Growth inhibition of human RXF393 cells at 10 uM after 48 hrs by sulforhodamine B assay relative to control; type: functional; settings: RXF 393, 48 h, read-out: GI
Procedure, shortened: (§1)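 NCI-60 primary screen at a single 10 µM dose. Continuous 48 h exposure, with growth or viability estimated by sulforhodamine B protein staining. Reported as percent growth inhibition of treated cells relative to untreated growth.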

[2] = Growth inhibition of human HOP92 cells at 10 uM after 48 hrs by sulforhodamine B assay relative to control; type: functional; settings: HOP-92, 48 h, read-out: GI
Procedure, shortened: (§2)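 NCI-60 primary screen at a single dose of 10 µM with 48 h continuous exposure. Growth or viability read by sulforhodamine B protein staining and expressed as percent growth inhibition versus untreated cells.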

Mus musculus [3] = experiment: Increase in GSK-3beta level in tumor of BALB mouse allografted with mouse EAC cells at 3 mg/kg, ip for 5 days by competitive ELISA relative to control; type: functional, Ehrlich; settings: route intraperitoneal
Procedure, shortened: (§3)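 Female BALB mice bearing subcutaneous EAC tumours (2×10^5 cells in left hind leg, grown 2 wk). Dosed i.p. daily for 5 days; controls received saline. Excised tumours washed in cold saline and homogenised at 10% in PBS. GSK-3β measured by competitive ELISA, samples in duplicate. Change versus untreated controls, mean ± SEM, n = 6.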

Ehrlich [4] = experiment: Antitumor activity against mouse EAC cells allografted in BALB mouse assessed as tumor growth inhibition at 6 mg/kg, ip for 5 days relative to control; type: functional; settings: 120 h, route intraperitoneal, read-out: TGI
Procedure, shortened: (§4)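 Female BALB mice; Ehrlich ascites carcinoma cells, 2×10^5 cells/mouse in 0.2 ml saline, injected s.c. into the left hind leg and grown 2 wk. Daily i.p. saline (control), 3 or 6 mg/kg for 5 days. Caliper size V = 0.4×a(b)^2, taken just before the first dose and 24 h after the last. Mean ± SEM, n = 6; ANOVA with Tukey-Kramer.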

NCI-H522 = experiment: Growth inhibition of human NCI-H522 cells at 10 uM after 48 hrs by sulforhodamine B assay relative to control; type: functional; settings: NCI-H522, 48 h, read-out: GI; procedure, shortened: as §1
HT-29 = experiment: Growth inhibition of human HT-29 cells at 10 uM after 48 hrs by sulforhodamine B assay relative to control; type: functional; settings: HT-29, 48 h, read-out: GI; procedure, shortened: as §2
IGROV-1 = experiment: Growth inhibition of human IGROV1 cells at 10 uM after 48 hrs by sulforhodamine B assay relative to control; type: functional; settings: IGROV-1, 48 h, read-out: GI; procedure, shortened: as §2
Ehrlich [5] = experiment: Antitumor activity against mouse EAC cells allografted in ip dosed BALB mouse assessed as tumor growth inhibition administered for 5 days; type: functional, organism-based; procedure, shortened: as §4
Mus musculus [6] = experiment: Increase in GSK-3beta level in tumor of BALB mouse allografted with mouse EAC cells at 6 mg/kg, ip for 5 days by competitive ELISA relative to control; type: functional, Ehrlich; settings: route intraperitoneal; procedure, shortened: as §3
786-0 = experiment: Growth inhibition of human 786-0 cells at 10 uM after 48 hrs by sulforhodamine B assay relative to control; type: functional; settings: 786-0, 48 h, read-out: GI; procedure, shortened: as §2
Mus musculus [7] = experiment: Decrease in cyclin D1 level in tumor of BALB mouse allografted with mouse EAC cells at 3 mg/kg, ip for 5 days competitive ELISA relative to control; type: functional, Ehrlich; set-up: scale not given: the % may be the effect or the level left; settings: route intraperitoneal
Procedure, shortened: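 Mice bearing s.c. Ehrlich tumours (2×10^5 EAC cells, grown 2 wk) were given daily i.p. saline, 3 or 6 mg/kg for 5 days. Tumours were excised, washed in cold saline and blotted, and a 10% homogenate was made in phosphate buffered saline. Cyclin D1 was measured by competitive ELISA with samples in duplicate. Mean ± SEM, n = 6.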

[8] = Growth inhibition of human UACC257 cells at 10 uM after 48 hrs by sulforhodamine B assay relative to control; type: functional; settings: UACC-257, 48 h, read-out: GI
Procedure, shortened: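 NCI-60 primary single-dose screen at 10 µM with continuous 48 h exposure. Cell viability/growth read by sulforhodamine B protein staining. Reported as percent growth inhibition relative to untreated cells.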

K562 = experiment: Growth inhibition of human K562 cells at 10 uM after 48 hrs by sulforhodamine B assay relative to control; type: functional; settings: K562, 48 h, read-out: GI; procedure, shortened: as §2

For C=CCc1c2c(c(OC)c3ccoc13)C(=O)/C(=C/c1ccccc1OC)O2, the inhibition of growth at 10 µM [1] was 75%.
For COc1c2occc2c(OC)c2c(=O)c(CN3CCOCC3)c(/C=C/c3ccc(Cl)cc3)oc12, the inhibition of growth at 10 µM [2] was 95%.
With COc1c2occc2c(OC)c2c(=O)c(CN3CCOCC3)c(/C=C/c3ccc(N(C)C)cc3)oc12 the Activity (Mus musculus [3]) was 101.5%, the inhibition in vivo at 6 mg/kg (Ehrlich [4]) was 57.1% and the inhibition of growth at 10 µM (NCI-H522) was 84%. The inhibition of growth at 10 µM (HT-29) was 82%, the inhibition of growth at 10 µM (IGROV-1) was 78% and the TGI (Ehrlich [5]) was “Dose-dependent effect”. For the same compound, the Activity (Mus musculus [6]) was 197.2%, the inhibition of growth at 10 µM (786-0) was 95% and the Activity (Mus musculus [7]) was 40.6%. It also gave an inhibition of growth at 10 µM [8] of 76% and an inhibition of growth at 10 µM (K562) of 84%.
